Measurements reported in ChEMBL document CHEMBL1147105, “In vitro and in vivo activities of PD 0305970 and PD 0326448, new bacterial gyrase/topoisomerase inhibitors with potent antibacterial activities versus multidrug-resistant gram-positive and fastidious organism groups” (2007).

What was measured:
[1] = tested on: Staphylococcus warneri; assay: Antibacterial activity against Staphylococcus warneri; format: functional
Outline: (§1)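 Broth microdilution MIC following CLSI guidelines, in cation-adjusted Mueller-Hinton broth, incubated at 35°C. Recent clinical isolates and reference strains, with identity confirmed by automated and standard microbiological methods. Results reported as MIC range, MIC50 and MIC90.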

[2] = tested on: Shigella dysenteriae; assay: Antibacterial activity against Shigella dysenteriae; format: functional
[3] = tested on: Streptococcus pneumoniae; assay: Antibacterial activity against quinolone-resistant Streptococcus pneumoniae SP4333 infected twice daily orally dosed CD1 mouse; format: functional; conditions: po; for ED50: read-out: PD50
Outline: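 Pneumonia model in CD1 mice (n = 8), anaesthetised with ketamine i.p. Intranasal instillation of 50 μl of broth culture (10^8–10^9 CFU/ml, OD600 0.70), confirmed by plate counts. Oral therapy began 24 h post-challenge. Dosing was either once daily for 1 day or twice daily for 3 days. The result was given as the PD50 (mg/kg).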

[4] = tested on: Staphylococcus aureus; assay: Antibacterial efficacy against methicillin-resistant Staphylococcus aureus SA1417 infected orally dosed CD1 mouse model; format: functional
Outline: (§2)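 Sepsis model in female CD1 mice (6–8 weeks, 18–22 g). Lethal i.p. challenge (0.5 ml) at ≥100 median lethal doses. Streptococci were given in Todd-Hewitt broth; other organisms were given with 20% hog gastric mucin. A single oral gavage dose (0.5 ml, in 0.5% methylcellulose) was given at the time of challenge. The PD50 (mg/kg) was calculated by probit analysis.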

[5] = tested on: Streptococcus pyogenes; assay: Antibacterial efficacy against Streptococcus pyogenes C203 infected orally dosed CD1 mouse model; format: functional; conditions: C203, po; for ED50: read-out: PD50; outline: as §2
[6] = tested on: Enterococcus gallinarum; assay: Antibacterial activity against Enterococcus gallinarum; format: functional
[7] = tested on: Enterococcus faecalis; assay: Antibacterial activity against VanB-resistant Enterococcus faecalis; format: functional
Outline: (§3)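 Broth microdilution MIC per CLSI guidelines, incubated at 35°C. Cation-adjusted Mueller-Hinton broth for nonfastidious organisms and staphylococci. Streptococci tested in the same broth with 3% lysed horse blood. Anaerobes tested in supplemented Brucella broth inside an anaerobe chamber (5% CO2, 5% H2, 90% N2), read after 48 h. Strains were mainly recent clinical isolates with confirmed identity.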

[8] = tested on: Streptococcus agalactiae; assay: Antibacterial activity against Streptococcus agalactiae; format: functional
Outline: (§4)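 Broth microdilution MIC following CLSI guidelines, in cation-adjusted Mueller-Hinton broth containing 3% lysed horse blood, incubated at 35°C. Clinical isolates with identity confirmed. Reported as MIC range, MIC50 and MIC90.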

[9] = tested on: Streptococcus sanguinis; assay: Antibacterial activity against Streptococcus sanguis; format: functional
Outline: (§5)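 Broth microdilution MIC following CLSI guidelines, in cation-adjusted Mueller-Hinton broth with 3% lysed horse blood. Plates incubated at 35°C. Clinical isolates and reference strains, with identity confirmed by standard microbiological methods.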

[10] = tested on: Bacteroides thetaiotaomicron; assay: Antibacterial activity against Bacteroides thetaiotaomicron; format: functional
Outline: (§6)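 Anaerobic broth microdilution MIC following CLSI guidelines, in supplemented Brucella broth. Run in an anaerobe chamber under 5% CO2, 5% H2 and 90% N2 at 35°C, and read after 48 h. Reported as MIC range, MIC50 and MIC90.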

[11] = tested on: Hoylesella oralis; assay: Antibacterial activity against Prevotella oralis; format: functional; outline: as §6
[12] = tested on: Clostridioides difficile; assay: Antibacterial activity against Clostridium difficile; format: functional; outline: as §6
[13] = tested on: Moraxella catarrhalis; assay: Antibacterial activity against beta-lactamase negative Moraxella catarrhalis; format: functional
[14] = tested on: Bacteroides fragilis; assay: Antibacterial activity against Bacteroides fragilis; format: functional; outline: as §6
[15] = tested on: Actinomyces sp.; assay: Antibacterial activity against Actinomyces sp.; format: functional
[16] = tested on: Fusobacterium necrophorum; assay: Antibacterial activity against Fusobacterium necrophorum; format: functional; outline: as §6
[17] = tested on: Staphylococcus haemolyticus; assay: Antibacterial activity against Staphylococcus haemolyticus; format: functional; outline: as §4
[18] = tested on: Citrobacter freundii; assay: Antibacterial activity against Citrobacter freundii; format: functional; outline: as §1
[19] = tested on: Staphylococcus aureus; assay: Antibacterial efficacy against methicillin-susceptible Staphylococcus aureus UC76 infected orally dosed CD1 mouse model; format: functional; conditions: UC76, po; for ED50: read-out: PD50; outline: as §2
[20] = tested on: Staphylococcus aureus; assay: Antibacterial activity against oxacillin-susceptible Staphylococcus aureus; format: functional
Outline: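 MIC by CLSI broth microdilution for nonfastidious organisms, in cation-adjusted Mueller-Hinton broth incubated at 35°C.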

[21] = tested on: Cutibacterium acnes; assay: Antibacterial activity against Propionibacterium acnes; format: functional
[22] = tested on: Anaerococcus prevotii; assay: Antibacterial activity against Peptostreptococcus prevotii; format: functional; outline: as §6
[23] = tested on: Staphylococcus saprophyticus; assay: Antibacterial activity against Staphylococcus saprophyticus; format: functional; outline: as §1
[24] = tested on: Enterococcus casseliflavus; assay: Antibacterial activity against Enterococcus casseliflavus; format: functional
[25] = tested on: Klebsiella oxytoca; assay: Antibacterial activity against Klebsiella oxytoca; format: functional; outline: as §1
[26] = tested on: Enterococcus faecalis; assay: Antibacterial activity against Enterococcus faecalis; format: functional; outline: as §3
[27] = tested on: Streptococcus pneumoniae; assay: Antibacterial efficacy against Streptococcus pneumoniae SVI infected orally dosed CD1 mouse model; format: functional; conditions: po; for ED50: read-out: PD50; outline: as §2
[28] = tested on: Shigella flexneri; assay: Antibacterial activity against Shigella flexneri; format: functional; outline: as §1
[29] = tested on: Fusobacterium nucleatum; assay: Antibacterial activity against Fusobacterium nucleatum; format: functional; outline: as §6
[30] = tested on: Moraxella catarrhalis; assay: Antibacterial activity against beta-lactamase positive Moraxella catarrhalis; format: functional
[31] = tested on: Alloiococcus otitis; assay: Antibacterial activity against Alloiococcus otitidis; format: functional
Outline: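 MIC by broth microdilution following CLSI guidelines, in cation-adjusted Mueller-Hinton broth with 3% lysed horse blood. Incubated at 35°C and read after 48 h. Reported as MIC range, MIC50 and MIC90.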

[32] = tested on: Enterococcus faecalis; assay: Antibacterial efficacy against Enterococcus faecalis MGH2 infected orally dosed CD1 mouse model; format: functional; outline: as §2
[33] = tested on: Listeria monocytogenes; assay: Antibacterial activity against Listeria monocytogenes; format: functional; outline: as §4
[34] = tested on: Prevotella bivia; assay: Antibacterial activity against Prevotella bivia; format: functional; outline: as §6
[35] = tested on: Bacteroides ovatus; assay: Antibacterial activity against Bacteroides ovatus; format: functional; outline: as §6
[36] = tested on: Enterococcus faecium; assay: Antibacterial activity against Enterococcus faecium; format: functional; outline: as §3
[37] = tested on: Peptoniphilus asaccharolyticus; assay: Antibacterial activity against Peptostreptococcus asaccharolyticus; format: functional; outline: as §6
[38] = tested on: Streptococcus viridans; assay: Antibacterial activity against Streptococcus viridans; format: functional; outline: as §5
[39] = tested on: Burkholderia cepacia; assay: Antibacterial activity against Burkholderia cepacia; format: functional; outline: as §1
[40] = tested on: Salmonella enteritidis; assay: Antibacterial activity against Salmonella enterica serovar Enteritidis; format: functional, Salmonella enterica subsp. enterica serovar Enteritidis; outline: as §1
[41] = tested on: Corynebacterium jeikeium; assay: Antibacterial activity against Corynebacterium jeikeium; format: functional; outline: as §4

Cc1c(N2CC[C@@H]([C@H](C)N)C2)c(F)cc2c(=O)n(N)c(=O)n(C3CC3)c12
2.5 mg/kg: ED50 ([4]; read-out: PD50)
0.03 mg/L: MIC [3] | MIC50 [8] | MIC90 [8] | MIC50 [9] | MIC90 [9] | MIC [22] | MIC [37] | MIC50 [38] | MIC90 [38]
0.06 mg/L: MIC [1] | MIC [16] | MIC [19] | MIC50 [23] | MIC [29]
1.9 mg/kg: ED50 [19]
0.015 mg/L: MIC [5] | MIC [27]
0.008 mg/L: MIC90 [31]
0.125 mg/L: MIC50 [17] | MIC50 [20] | MIC90 [20] | MIC90 [23] | MIC50 [26] | MIC [32] | MIC50 [33]
2 mg/L: MIC90 [12] | MIC50 [14] | MIC50 [21] | MIC90 [25] | MIC90 [36]
2.7 mg/kg: ED50 [27]
4 mg/L: MIC50 [10] | MIC90 [14] | MIC50 [18] | MIC90 [21] | MIC50 [35]
32 mg/L: MIC50 [39]
19 mg/kg: ED50 ([32]; read-out: PD50)
16 mg/L: MIC90 [10] | MIC90 [18] | MIC90 [35]
0.004 mg/L: MIC50 [31]
0.25 mg/L: MIC [4] | MIC50 [6] | MIC90 [6] | MIC50 [7] | MIC90 [7] | MIC50 [11] | MIC50 [13] | MIC50 [24] | MIC90 [24] | MIC90 [26] | MIC50 [30] | MIC90 [33] | MIC50 [34] | MIC50 [41] | MIC90 [41]
0.7 mg/kg: ED50 [5]
0.5 mg/L: MIC50 [2] | MIC50 [12] | MIC90 [13] | MIC [15] | MIC90 [17] | MIC50 [28] | MIC90 [30] | MIC50 [40]
1 mg/L: MIC90 [2] | MIC90 [11] | MIC50 [25] | MIC90 [28] | MIC90 [34] | MIC50 [36] | MIC90 [40]
4.1 mg/kg: ED50 [3]
64 mg/L: MIC90 [39]

C[C@H]1COc2c(N3CCN(C)CC3)c(F)cc3c(=O)c(C(=O)O)cn1c23.C[C@H]1COc2c(N3CCN(C)CC3)c(F)cc3c(=O)c(C(=O)O)cn1c23.O [LEVOFLOXACIN]
8 mg/L: MIC50 [10] | MIC50 [35]
> 200 mg/kg: ED50 [3]
4 mg/L: MIC50 [14] | MIC50 [39]
32 mg/L: MIC90 [7] | MIC90 [10] | MIC90 [14] | MIC90 [17] | MIC90 [26] | MIC90 [35] | MIC50 [36]
0.06 mg/L: MIC90 [2] | MIC90 [13] | MIC50 [25] | MIC90 [28] | MIC90 [30] | MIC90 [40]
4.6 mg/kg: ED50 [19]
0.03 mg/L: MIC50 [2] | MIC50 [13] | MIC [16] | MIC50 [28] | MIC [29] | MIC50 [30] | MIC50 [40]
16 mg/L: MIC50 [7] | MIC90 [18] | MIC50 [26] | MIC90 [39]
2 mg/L: MIC90 [6] | MIC90 [11] | MIC50 [21] | MIC50 [24] | MIC90 [24] | MIC90 [25] | MIC90 [34]
69 mg/kg: ED50 [27]
1 mg/L: MIC50 [6] | MIC50 [8] | MIC90 [8] | MIC50 [9] | MIC90 [9] | MIC50 [11] | MIC [32] | MIC50 [33] | MIC90 [33] | MIC50 [34] | MIC50 [38] | MIC90 [38]
64 mg/L: MIC90 [21] | MIC90 [36]
17.7 mg/kg: ED50 [5]
0.125 mg/L: MIC [1] | MIC50 [18] | MIC [19] | MIC [22] | MIC [37]
0.5 mg/L: MIC [5] | MIC50 [12] | MIC90 [12] | MIC90 [23] | MIC90 [41]
0.25 mg/L: MIC [4] | MIC [15] | MIC50 [17] | MIC50 [20] | MIC90 [20] | MIC50 [23] | MIC50 [31] | MIC90 [31] | MIC50 [41]
